Test results reported in ChEMBL document CHEMBL3098023, “Rationally designed hybrid molecules with appreciable COX-2 inhibitory and anti-nociceptive activities” (Bioorg Med Chem Lett, 2014).
Activity calls are given as the source filed them. The calls are words filed in the database; no cut-off is given here.

Key:
[1] = target: T1, Prostaglandin G/H synthase 1 (Ovis aries, UniProt P05979); experiment: Inhibition of ovine COX1 using arachidonic acid as substrate incubated for 10 mins prior to substrate addition measured after 2 mins by spectrophotometry
T1 sequence (P05979 whole entry): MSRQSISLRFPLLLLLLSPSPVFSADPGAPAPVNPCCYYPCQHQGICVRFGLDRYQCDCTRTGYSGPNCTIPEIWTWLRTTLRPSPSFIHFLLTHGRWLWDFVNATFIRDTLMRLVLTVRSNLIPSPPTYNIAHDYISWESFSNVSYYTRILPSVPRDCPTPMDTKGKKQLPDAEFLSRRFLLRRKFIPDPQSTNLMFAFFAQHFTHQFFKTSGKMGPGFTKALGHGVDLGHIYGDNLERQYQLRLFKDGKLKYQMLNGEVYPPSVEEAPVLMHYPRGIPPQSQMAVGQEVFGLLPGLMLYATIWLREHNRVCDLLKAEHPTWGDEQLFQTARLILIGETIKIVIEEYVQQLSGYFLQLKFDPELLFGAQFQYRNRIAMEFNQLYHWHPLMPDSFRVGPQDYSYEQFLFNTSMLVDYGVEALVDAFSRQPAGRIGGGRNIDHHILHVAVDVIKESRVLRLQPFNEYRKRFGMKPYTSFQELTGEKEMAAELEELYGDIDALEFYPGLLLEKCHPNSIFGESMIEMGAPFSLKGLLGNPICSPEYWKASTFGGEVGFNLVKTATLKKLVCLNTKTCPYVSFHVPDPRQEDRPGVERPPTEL
How it was run: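 Ovine COX-1 with heme, preincubated 10 min at 37 °C with inhibitor at 10^-3 to 10^-6 M. Arachidonic acid reaction for 2 min, stopped with 1 M HCl, then stannous chloride. Prostaglandin quantified by competitive EIA with AChE tracer, Ellman's reagent read at 420 nm. Heat-inactivated enzyme for background. Run in duplicate; IC50 fitted from % inhibition against concentration.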

[2] = target: T2, Prostaglandin G/H synthase 2 (Homo sapiens) (UniProt P35354); experiment: Inhibition of human recombinant COX2 using arachidonic acid as substrate at 10^-8 to 10^-5 M incubated for 10 mins prior to substrate addition measured after 2 mins by spectrophotometry
T2 sequence (whole entry): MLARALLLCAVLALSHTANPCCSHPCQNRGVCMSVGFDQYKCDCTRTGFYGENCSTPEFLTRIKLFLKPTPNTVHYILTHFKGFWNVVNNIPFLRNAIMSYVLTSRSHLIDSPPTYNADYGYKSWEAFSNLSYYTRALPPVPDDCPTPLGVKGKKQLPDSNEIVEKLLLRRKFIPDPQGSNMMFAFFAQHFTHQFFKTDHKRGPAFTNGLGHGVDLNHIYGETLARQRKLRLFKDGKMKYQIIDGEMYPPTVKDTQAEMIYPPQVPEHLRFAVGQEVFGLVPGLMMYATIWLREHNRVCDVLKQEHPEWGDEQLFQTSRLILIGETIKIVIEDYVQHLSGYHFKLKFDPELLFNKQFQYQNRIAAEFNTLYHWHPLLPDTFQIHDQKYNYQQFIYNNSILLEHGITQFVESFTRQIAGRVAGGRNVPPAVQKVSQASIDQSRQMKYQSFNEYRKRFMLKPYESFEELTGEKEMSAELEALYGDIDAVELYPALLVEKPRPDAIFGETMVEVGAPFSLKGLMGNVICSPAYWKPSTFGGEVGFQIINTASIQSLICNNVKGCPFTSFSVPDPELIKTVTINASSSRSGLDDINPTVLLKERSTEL
How it was run: (§1)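 Human recombinant COX-2 or ovine COX-1 with heme in reaction buffer, preincubated with inhibitor 10 min at 37 °C. Arachidonic acid then added for 2 min, stopped with 1 M HCl, followed by stannous chloride. Prostaglandin measured by AChE-tracer EIA, 18 h at room temperature, Ellman's development, absorbance at 420 nm. Boiled enzyme as background. Duplicates; IC50 from % inhibition versus concentration plot.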

[3] = target: T3, Prostaglandin G/H synthase 1 (Ovis aries) (UniProt P05979); experiment: Inhibition of ovine COX1 using arachidonic acid as substrate at 10^-8 to 10^-5 M incubated for 10 mins prior to substrate addition measured after 2 mins by spectrophotometry; how it was run: as §1
T3 sequence (whole entry): T1 sequence (P05979 whole entry)

[4] = system: Mus musculus; experiment: Antinociceptive activity in Swiss albino mouse assessed as reduction in capsaicin-induced paw licking at 25 mg/kg, ip administered 30 mins prior to capsaicin-challenge; format: functional, organism-based; parameters: dose 25 mg/kg
How it was run: (§2)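 Swiss albino mice (25–35 g) of either sex, acclimatized at least 1 h, each used once; groups of 6. Treatments given ip 30 min before intraplantar capsaicin (1.6 µg in 20 µL) into right hind paw; saline (0.5 mL) control, diclofenac 25 mg/kg reference, test doses 5 or 10 mg/kg. Time spent paw licking and twitching recorded over 10 min per animal.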

[5] = system: Mus musculus; experiment: Antinociceptive activity in Swiss albino mouse assessed as reduction in capsaicin-induced paw licking at 10 mg/kg, ip administered 30 mins prior to capsaicin-challenge; format: functional, organism-based; parameters: dose 10 mg/kg; how it was run: as §2
[6] = system: Mus musculus; experiment: Antinociceptive activity in Swiss albino mouse assessed as reduction in capsaicin-induced paw licking at 5 mg/kg, ip administered 30 mins prior to capsaicin-challenge; format: functional, organism-based; parameters: dose 5 mg/kg; how it was run: as §2

SMILES | IC50 [1] | inhibition [2] | inhibition [3] | Activity [4] | Activity [5] | Activity [6]
O=c1cc(-c2ccccc2)oc2cc(O)cc(O)c12 [CHRYSIN] | 39.3 µM | – | – | – | – | –
O=C1/C(=C\c2cn(CCCCOc3cc(O)c4c(=O)cc(-c5ccccc5)oc4c3)c3ccccc23)c2ccccc2N1c1c(Cl)cccc1Cl | – | inactive | inactive | – | – | –
O=C(O)Cc1ccccc1Nc1c(Cl)cccc1Cl | – | – | – | Active | – | –
O=C1/C(=C\c2cn(CCCOc3cc(O)c4c(=O)cc(-c5ccccc5)oc4c3)c3ccccc23)c2ccccc2N1c1c(Cl)cccc1Cl | 115 µM | – | – | – | Active | Active

More lines, main results first:

IC50 [1] | inhibition [2] | inhibition [3] | SMILES | Activity [4] | Activity [5] | Activity [6]
– | inactive | inactive | O=C1Nc2ccccc2/C1=C/c1cn(CCCCOc2cc(O)c3c(=O)cc(-c4ccccc4)oc3c2)c2ccccc12 | – | – | –
102 µM | – | – | O=C1Nc2ccccc2/C1=C/c1cn(CCCOc2cc(O)c3c(=O)cc(-c4ccccc4)oc3c2)c2ccccc12 | – | inactive | inactive
118 µM | – | – | CC1=NN(c2cccc(Cl)c2)C(=O)/C1=C\c1cn(CCCOc2cc(O)c3c(=O)cc(-c4ccccc4)oc3c2)c2ccccc12 | – | Active | inactive
90 µM | – | – | CC1=NN(c2cccc(Cl)c2)C(=O)/C1=C\c1cn(CCCCOc2cc(O)c3c(=O)cc(-c4ccccc4)oc3c2)c2ccccc12 | – | Active | Active
